The source of these data is ChEMBL document CHEMBL4513216, “Probing the Open Global Health Chemical Diversity Library for Multistage-Active Starting Points for Next-Generation Antimalarials” (ACS Infect Dis, 2020).

SMILES strings stand for the structures.

A short description of this series: Toxicity liver stage against HepG2, at 10uM. The series is classed as cell-based. Also noted: test concentration 10 uM, cell line HepG2-A16-CD81EGFP. To be noted: human, HepG2-A16-CD81EGFP cells; read-out: INHIBITION
In outline: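 Uninfected HepG2-A16-CD81EGFP cells, 3 × 10^3 per well, 1536-well, plated on prespotted compound at 10 μM final, parasite-free screening media added to match infected plates; puromycin 10 μM positive, DMSO 0.5% negative; run in parallel with 48 h PbLuc assay at 37 °C, 5% CO2; viability by CellTiter-Glo luminescence, normalized to controls.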
For `O=C(c1ccno1)N1CCOC[C@H](Oc2ccc(C(F)(F)F)cc2)C1`, the cytotoxicity at 10 µM was 1.48%.
With `Cc1nc(-c2ccoc2)n(CC(=O)N(C)CC(C)C)c1C` the figure was -4.5%.
Then `O=C1CCNc2ncc(-c3ccccc3Cl)cc2CN1C1CC1`, with 8.89%; and `CCOC(=O)[C@@H]1[C@@H](c2ccccc2)CN2CCNC[C@H]12`, with 3.8%; and `COc1ccccc1C(=O)N1CC(=O)N(C2CCCCC2)CC(O)C1` (configuration not stated), with -3.09%.
With `O=S1(=O)CCC(S(=O)(=O)c2cccc(S(=O)(=O)N3CCCCCC3)c2)C1` (configuration not stated) the figure was -7.39%; with `COc1nn(C)cc1C(=O)N1CCC(C)CC1`, 5.97%; with `COc1ccc(C)cc1NC(=O)Nc1cnc(N2CCOCC2)nc1`, -9.67%.
In the case of `O=C(c1cnccn1)N1CCC2(CC1)C(=O)NCC2c1ccccc1` (configuration not stated), the cytotoxicity at 10 µM was -3.68%.
With `CN(C)CCN1Cc2ncn(C)c2C(COCC(=O)N(C)C)C1` (configuration not stated) the figure was 7.83%; with `Cc1cc(-n2nnc(C(=O)O)c2-c2ccncc2)ccc1F`, 6.31%; with `CS(=O)(=O)Nc1ccn(Cc2ccc(Br)cc2)n1`, 10.9%.
With `O=C(CCn1ncc2c(Cl)cccc21)NCCCO` the figure was 7.63%; with `Cc1nnc(NC(=O)C(C)n2ncc(Br)c2C)s1` (configuration not stated), 1.81%; with `CCn1nc(C)c2nnn(CC(=O)Nc3ccccc3)c(=O)c21`, 9.02%.
With `Cc1c(C2=NS(=O)(=O)N(C)C(C(=O)Nc3ccc(Br)cc3)=C2)cnn1C` the figure was 11.7%; with `COCC(=O)N1CCOC(c2ccc(N(C)C)cn2)C1` (configuration not stated), -13.1%; with `Cc1ncsc1CN1CC[C@H](O)[C@@H](n2cnc3c(N)ncnc32)CC1`, -10.8%.
In the case of `CN(Cc1ccccc1)C(=O)c1cc2c(c(S(N)(=O)=O)c1)CCC2`, the cytotoxicity at 10 µM was -41.5%.
Then `COc1cc(F)ccc1NC(=O)NC(C)C(=O)NC(C)(C)C` (configuration not stated), with -6.1%.
With `CC(=O)NCC(=O)Nc1cc(C)n(-c2ccc(Cl)cc2Cl)n1` the figure was -140%.
With `Cc1cc(NC(=O)C2CCN(c3ncccc3C#N)CC2)no1` the figure was 3.54%.
Consider `CNS(=O)(=O)c1ccc(CNC(=O)C2CN(C)CCO2)cc1` (configuration not stated), for which the cytotoxicity at 10 µM was -14.1%.
Then `Cc1nn(C)c(C)c1CC(=O)N1CCCC(CNS(C)(=O)=O)C1` (configuration not stated), with 3.3%; and `NCC1(c2cccc(F)c2)CCOCC1`, with -7.87%.
Then `CCS(=O)(=O)CCCOc1nc(-c2ccccc2Cl)no1`, with -6.14%; and `O=C(NS(=O)(=O)c1ccc(Cl)cc1F)c1cccc2c1OCCO2`, with -5.33%.
Then `CCC(CC)C(=O)NCc1cn2cc(Br)ccc2n1`, with 5.17%; and `CC1(C)CN(C(=O)Nc2ccc(Cn3cccn3)cc2)CCO1`, with 45.1%; and `CCOc1cc(NC(=O)N(C)Cc2ncnn2C)ccc1C`, with 13.4%.
Take `COC(=O)c1ccc(NC(=O)CCc2ccncc2)c(C)c1`: the cytotoxicity at 10 µM came to 7.83%.
Then `CCC1CCCCCN1C(=O)c1cc(C#N)c(SC)[nH]c1=O` (configuration not stated), with 12%; and `O=C(NCc1cc[nH]n1)N1CCC(Oc2ccccc2Cl)CC1`, with 8.16%.
As to `CCN(C(=O)c1ccc2nnc(C3CCN(C(C)=O)C3)n2c1)C(C)C` (configuration not stated), the cytotoxicity at 10 µM was -107%.
With `CC(C)c1cc(NCC2(N(C)C)CCCC2)ncn1` the figure was 4.22%; with `Cc1n[nH]c(SCCNC2CCN(c3nc4ccccc4s3)CC2)n1`, -6.92%; with `CC(=O)c1ccc(N2CCCC(CO)(Cc3ccccc3F)C2)nc1` (configuration not stated), 8.59%.
With `Cc1nc(N2C[C@@H](CN3CCCN(C)CC3)[C@@H](CO)C2)c2ccsc2n1` the figure was -6.56%; with `COc1ccnc(N2CCC(=O)N(CC3CC3)C(C(C)C)C2)n1` (configuration not stated), 1.73%; with `c1ccc2c(c1)CC(N1CCCC(NCc3ccc4nonc4c3)C1)C2` (configuration not stated), 5.6%.
With `COc1nc2c(cc1C(=O)NCCCc1nnc(N)s1)CCC2` the figure was 4.37%; with `Fc1ccccc1Cc1noc(CN2CCC(C3CCCCC3)C2)n1` (configuration not stated), 0.372%; with `Cc1nc(CN(C)c2nccc(C(F)(F)F)n2)cs1`, 1.15%.
Regarding `COc1ccc(OC)c(C2CCN(C(=O)C3CCOCC3)C2)c1` (configuration not stated), the cytotoxicity at 10 µM stood at 5.6%.
With `Cc1ccccc1SCC(=O)Nn1cnnc1` the figure was -43.1%.
Then `Cn1ccnc1SCCNc1ccnc(C(F)(F)F)n1`, with -50.4%.
Regarding `COCC1CCN(c2nc(C(C)(C)C)nc3c2cnn3C)C1` (configuration not stated), the cytotoxicity at 10 µM is -8.44%.
With `Cc1cc(N2CCC(n3cc(CN4CCNCC4)nn3)CC2)ccn1` the figure was -1.83%.
Then `Cc1nc(CCN)cc(N2CCCN(C(=O)c3ccco3)CC2)n1`, with 1.24%.
Turning to `COc1cccc(OC2CN(C(=O)c3ccnc(OC)c3)C2)c1`, the cytotoxicity at 10 µM is -6.52%.
For the compound `CC(C)n1ccnc1CN1CCOC(CC2CCCCC2)C1` (configuration not stated), the cytotoxicity at 10 µM is -138%.
Then `O=c1cc(N2CCNCC2)cnn1CCCn1cccn1`, with -48%.
With `Cn1cc(-c2c(C#N)c(N)nc3c2CCc2[nH]ccc2-3)cc1C#N` the figure was -1.68%.
With `Cc1nc(-c2ncc(C(=O)NCCNc3ncccc3C)c(O)n2)cs1` the figure was -0.153%.
As for `CN(C)C(C(=O)NCc1cc(C(C)(C)C)n[nH]1)c1ccc(F)cc1` (configuration not stated), the cytotoxicity at 10 µM was -5.54%.
With `CCc1nc(N)nc(N2CCCC3(CCOCC3)C2)c1C` the figure was -123%.
As to `CCc1nnc(NCc2cccc(OC)c2OC)o1`, the cytotoxicity at 10 µM amounted to 6.79%.
Consider `CCOCCn1c(=O)[nH]c2cc(C(=O)N(C)CCc3cn[nH]c3)ccc21`, for which the cytotoxicity at 10 µM was -21.7%.
`CC(=O)c1cc(CC(=O)NCc2ccc(CN(C)C)cc2)cs1`: the cytotoxicity at 10 µM was -11.3%.
With `O=C(NCc1ccccc1Cn1cncn1)C1CC1` the figure was -11.3%; with `CCOc1ccccc1N1CCN(C(=O)NCc2cc[nH]n2)CC1`, 5.48%.
Then `Cc1ccccc1CNC(=O)Cn1nc(-c2ccc(F)cc2)oc1=O`, with -7.63%; and `CC(=O)N(C)c1nc(CN2CCCC2c2cnn(C)c2)cs1` (configuration not stated), with -16.1%.
Regarding `Cc1cc(NC(=O)CN2CCCC2c2noc(C(C)C)n2)no1` (configuration not stated), the cytotoxicity at 10 µM is -14.3%.
With `O=C(CCNc1ncccn1)N1CCCC(n2cccn2)C1` (configuration not stated) the figure was 0.2%; with `CCc1ncc(C(=O)N2CCCC2Cn2cccn2)s1` (configuration not stated), -9.67%; with `c1ccc(CC2CCN(Cc3ccnc(-c4cccnc4)n3)CC2)cc1`, 6.36%.
Then `COc1ccc(CN2C[C@H]3CN(c4ccsc4)C(=O)[C@H]3C2)cc1`, with 22.8%.
For `O=C(NC1CC2(CCN(CCO)CC2)c2ccccc21)c1ccno1` (configuration not stated), the cytotoxicity at 10 µM is -12.2%.
Then `Cc1nc(COCc2cnc3n2CCN(CC2CCC2)C3C)cs1` (configuration not stated), with -5.63%.
With `c1ccc(CN2CCOCC3(CCN(C4CCOCC4)C3)C2)cc1` (configuration not stated) the figure was 3.01%; with `CCCn1ncc(-c2ccnc(N[C@@H]3C[C@H]4CC[C@@H]3C4)n2)c1C`, 0.541%.
